pEC50, pIC50: −log10 of the molar value.
Experiments:
[1] = Inhibition of beta-hematin formation assessed as Ferriprotoporphyrin IX biomineralisation after 24 hrs; type: functional
Summary of the method: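 Hemin (0.5 mg/ml in DMSO) was mixed with 0.5 M sodium acetate pH 4.4 and compound, then incubated for 24 h at 37 °C. The pellet was washed with DMSO to remove unreacted hemin and dissolved in 0.1 N NaOH, with A405 read. Percent inhibition was taken versus solvent control, and IC50 by curve fitting.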

Human respirovirus 3 = experiment: Antiviral activity against Parainfluenza-3 virus infected in african green monkey Vero cells assessed as inhibition of virus-induced cytopathogenicity after 4 days; type: functional, organism-based; details: Human respirovirus 3, Vero, 96 h
Summary of the method: (§1)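 Confluent HEL, Vero or HeLa monolayers were inoculated with 100 CCID50 of virus in the presence of varying concentrations of compound. Cytopathicity was scored when it reached completion in untreated, virus-infected control cultures.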

Sindbis virus = experiment: Antiviral activity against Sindbis virus infected in african green monkey Vero cells assessed as inhibition of virus-induced cytopathogenicity after 4 days; type: functional, organism-based; details: 96 h; summary of the method: as §1
[2] = Cytotoxicity against human HeLa cells assessed as minimum compound concentration required to causes microscopically detectable alteration of normal cell morphology; type: cell-based
Summary of the method: (§2)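 Confluent, non-proliferating cell cultures were exposed to the compounds. The endpoint was the minimum concentration producing a microscopically detectable alteration of normal cell morphology.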

[3] = Cytotoxicity against MDCK cells assessed as cell viability by colorimetric formazan-based MTS assay; parameters: species or system Canis lupus familiaris; details: dog, MDCK cells
Summary of the method: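 Cytotoxicity on MDCK cells; 50% cytotoxic concentration from cell viability measured by colorimetric formazan-based MTS assay.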

Influenza A virus [4] = experiment: Antiviral activity against Influenza A virus H1N1 infected in MDCK cells assessed as inhibition of virus-induced cytopathogenicity after 4 days by colorimetric formazan-based MTS assay; type: functional, organism-based; details: 96 h
[5] = Cytotoxicity against african green monkey Vero cells assessed as minimum compound concentration required to causes microscopically detectable alteration of normal cell morphology; type: cell-based; details: chlorocebus sabaeus; summary of the method: as §2
Influenza A virus [6] = experiment: Antiviral activity against Influenza A virus H3N2 infected in MDCK cells assessed as inhibition of virus-induced cytopathogenicity after 4 days by colorimetric formazan-based MTS assay; type: functional, organism-based; details: 96 h
[7] = tested on: Vesicular stomatitis virus; experiment: Antiviral activity against Vesicular stomatitis virus infected in HeLa cells assessed as inhibition of virus-induced cytopathogenicity after 4 days; type: functional, organism-based; details: 96 h
Summary of the method: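 Confluent HEL or HeLa monolayers infected with 100 CCID50 of virus in the presence of varying compound concentrations.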

Influenza B virus = experiment: Antiviral activity against Influenza B virus infected in MDCK cells assessed as reduction visual scoring of virus-induced cytopathogenicity after 4 days; type: functional, organism-based; details: 96 h
Summary of the method: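 MDCK monolayers infected with 100 CCID50 of influenza A (H1N1 or H3N2) or influenza B, with varying compound concentrations. Cytopathicity read when untreated infected controls reached complete CPE.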

Coxsackievirus B4 = experiment: Antiviral activity against Coxsackie virus B4 infected in human HeLa cells assessed as inhibition of virus-induced cytopathogenicity after 4 days; type: functional, organism-based; details: Enterovirus B, 96 h; summary of the method: as §1
[8] = tested on: Respiratory syncytial virus; experiment: Antiviral activity against Respiratory syncytial virus infected in human HeLa cells assessed as inhibition of virus-induced cytopathogenicity after 4 days; type: functional, organism-based; details: 96 h; summary of the method: as §1
[9] = Cytotoxicity against MDCK cells assessed as minimum compound concentration required to causes microscopically detectable alteration of normal cell morphology; type: cell-based, Canis lupus familiaris; details: dog; summary of the method: as §2

| SMILES | pIC50 [1] | pEC50 (Human respirovirus 3) | pEC50 (Sindbis virus) | MCC [2] [µM] | CC50 [3] [µM] | pEC50 (Influenza A virus [4]) | MCC [5] [µM] | pEC50 (Influenza A virus [6]) | pEC50 [7] | pEC50 (Influenza B virus) | pEC50 (Coxsackievirus B4) | pEC50 [8] | MCC [9] [µM] |
| --- | --- | --- | --- | --- | --- | --- | --- | --- | --- | --- | --- | --- | --- |
| C=C[C@H]1CN2CC[C@H]1C[C@H]2[C@H](O)c1ccnc2ccc(OC)cc12 [QUININE] | 3.49 |  |  |  |  |  |  |  |  |  |  |  |  |
| NC(=O)c1ncn([C@@H]2O[C@H](CO)[C@@H](O)[C@H]2O)n1 [RIBAVIRIN] |  | 4.54 | < 3.60 | > 250 | > 100 | 5.17 | > 250 | 5.25 | < 3.60 | 5.15 | < 3.60 | < 3.60 | > 100 |
